KCNK3 inh: human KCNK3 channel inhibition, primary screen; O14649; CHO-KCNK3 thallium flux, FluxOR fluorescence; stronger effect = lower value; B-score at 10 µM; hit rate 0.84% among 340,000; AID 602410;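 active means B-score under library mean minus 4 SD, starting fluorescence ratio at most library mean plus 5 SD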;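 further: more negative B-score means stronger inhibition of thallium flux through KCNK3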
hERG protect: shields human hERG channel from block by proarrhythmic agents; CHO-hERG, FluxOR thallium flux, dofetilide IC70 present; Q12809; hit rate 0.51% among 310,000; activation (rescue from dofetilide block), less the hit threshold, % at 10 µM;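 active means activation above the mean of controls blocked by dofetilide plus 5 SD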;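 further: thallium influx through hERG after potassium depolarization seen as dye fluorescence rise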
KCNQ1 act: human KCNQ1 channel potentiation or activation; hit rate 0.35% among 310,000; AID 2648; CHO-K1 KCNQ1, thallium flux FluxOR fluorescence; stronger effect = higher value; P51787; B-score at 10 µM;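 active means fluorescence ratio B-score, a plate-corrected score, at least three library SD, with initial intensity B-score within 5 SD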
Target sequence (P51787 whole entry, looked up): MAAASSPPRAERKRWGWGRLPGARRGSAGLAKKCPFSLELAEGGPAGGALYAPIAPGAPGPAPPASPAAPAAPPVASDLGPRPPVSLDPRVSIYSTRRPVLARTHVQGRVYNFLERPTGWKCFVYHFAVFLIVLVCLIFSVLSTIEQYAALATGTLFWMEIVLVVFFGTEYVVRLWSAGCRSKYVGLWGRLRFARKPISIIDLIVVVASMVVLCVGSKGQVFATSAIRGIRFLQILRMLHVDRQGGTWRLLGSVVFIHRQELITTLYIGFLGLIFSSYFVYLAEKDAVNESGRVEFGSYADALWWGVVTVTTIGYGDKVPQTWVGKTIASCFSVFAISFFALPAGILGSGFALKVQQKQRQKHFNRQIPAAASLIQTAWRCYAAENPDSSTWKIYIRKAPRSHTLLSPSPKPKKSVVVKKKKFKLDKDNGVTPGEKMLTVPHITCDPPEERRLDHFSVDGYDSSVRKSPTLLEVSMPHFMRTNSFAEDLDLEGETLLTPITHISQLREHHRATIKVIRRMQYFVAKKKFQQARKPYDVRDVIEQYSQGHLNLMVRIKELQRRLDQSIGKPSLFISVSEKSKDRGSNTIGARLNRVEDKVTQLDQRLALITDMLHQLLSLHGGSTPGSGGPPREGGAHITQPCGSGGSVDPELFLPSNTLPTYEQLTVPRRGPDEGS
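Assay system: CHO-K1 cells stably expressing KCNQ1. Medium: assay buffer for compound exposure, DMSO matched across wells. Timing: 37 °C overnight plating, 90-min dark dye load, 20-min compound pretreatment. Signal: kinetic FluxOR fluorescence, 10 s baseline plus 110 s post-stimulus.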
KCNQ1 inh: human KCNQ1 channel inhibition; B-score at 10 µM; P51787; hit rate 1.3% among 310,000; AID 2642; CHO-K1 KCNQ1, FluxOR thallium flux fluorescence; stronger effect = higher value;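 active means compounds whose thallium flux B-score, printed positive for inhibition, exceeds three library SD while starting fluorescence stays within three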;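 further: channel opened by potassium depolarization with thallium stimulus after 20 min compound exposure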
KCNK9 block: human KCNK9 channel inhibition; Q9NPC2; HEK293 KCNK9, FluxOR thallium flux fluorescence; stronger effect = lower value; B-score at 10 µM; hit rate 1.2% among 310,000; AID 488922;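 active means ratio B-score over 3 SD below the library mean, with starting fluorescence within 5 SD of its mean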;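 further: negative B-score means less thallium flux so channel inhibition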
Kir21 block: inhibitors of mouse Kir2.1 inward-rectifier potassium channel | P35561 | B-score at 10 µM | AID 1672 | hit rate 0.85% among 310,000 | HEK293-Kir2.1, FluxOR thallium flux fluorescence; stronger effect = lower value;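 active means fluorescence ratio B-score at or below minus 3 SD of library scores, with starting-brightness B-score within 2 SD, cut at about -4.2 in these data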;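 further: channel flux triggered by added potassium and thallium sulfate stimulus; B-score of peak minus minimum fluorescence over baseline after thallium stimulus; more negative B-score means stronger Kir2.1 block with less thallium influx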
An asterisk follows results filed as active; i = inactive; nt = no result shown. Compounds with a hit are over-represented: about 3.7% of the library has one in this group of screens.

SMILES | KCNK3 inh | hERG protect | KCNQ1 act | KCNQ1 inh | KCNK9 block | Kir21 block
Cc1ccc(CN2CCC(C(=O)Nc3cccc(-c4cccc(F)c4)c3)CC2)o1 | i | -17 | i | i | i | -5.1*
COc1ccccc1NS(=O)(=O)c1ccc2oc(N)nc2c1 | i | -8 | i | i | i | -4.3*
CCOC(=O)c1c(C)[nH]c(N=Nc2ccc(C)cc2)c1C | i | -5 | i | i | i | -0.18
COc1cc(-c2cc(C(=O)Nc3ccc(O)cc3)c3ccccc3n2)cc(OC)c1OC | i | -15 | i | i | i | 0.89
CCC(C)Sc1cccc(-c2nc3ccc(Cl)cn3c2NCc2ccccc2)c1 (configuration not stated) | i | -24 | i | i | i | -0.36
CCOc1ccccc1CNS(=O)(=O)c1ccc2c(c1)oc(=O)n2C | i | -2 | i | i | i | -2.2
COc1ccc(C2(SCC(N)C(=O)O)c3ccccc3-c3ccccc32)cc1 (configuration not stated) | i | nt | nt | nt | nt | nt
CCOc1ccc(OCC)c(NC(=O)CN2CCN(c3cc(C)ccc3C)CC2)c1 | i | -11 | i | 6* | i | -0.06
O=C(COc1ccc2c(-c3ccccc3)cc(=O)oc2c1)NC1CCS(=O)(=O)C1 (configuration not stated) | i | nt | nt | nt | nt | nt
N#CC1=C(N)N(c2ccccc2)C(c2cccc([N+](=O)[O-])c2)C1(C#N)C#N (configuration not stated) | i | -13 | i | i | i | -9.7*
O=[N+]([O-])c1cc(C(F)(F)F)ccc1NCCNC(=S)Nc1ccc(Cl)cc1 | i | -5 | i | 6* | i | 0.77
Cc1cc(NS(=O)(=O)c2ccc(NC(=S)NC(=O)c3ccc(Cl)cc3Cl)cc2)no1 | i | -8 | i | i | i | 2.9
Cc1nc(SCC(=O)NC(=O)NCc2ccco2)nc(C)c1C | i | 6.7* | i | i | i | 1.4
CNC[C@@H](Cc1ccccc1)NC[C@@H](CC1CCCCC1)NCCCc1ccccc1 | i | -25 | i | 7* | -8.1* | -11*
COc1cc(OC)cc(C(=O)NNC(=O)c2ccc(S(=O)(=O)N3CC(C)OC(C)C3)cc2)c1 (configuration not stated) | i | -9 | i | i | i | 0.04
COc1ccc(NC(=O)N(C)C[C@H]2Oc3ccc(NC(=O)CCN4CCOCC4)cc3C(=O)N([C@@H](C)CO)C[C@H]2C)cc1 | i | nt | nt | nt | nt | nt
COc1ccc(NC2(c3ccccc3)OC(=O)c3ccccc32)cc1 (configuration not stated) | i | -8 | i | i | i | 0.19
COc1cc2c(cc1OC)CN(C(=O)c1cccc(S(=O)(=O)N3CCc4ccccc43)c1)CC2 | i | nt | nt | nt | nt | nt
CN1Cc2sc(NC(=S)NC(=O)c3ccccc3)c(C#N)c2CC1(C)C | i | -15 | i | 8* | i | 1.3
CCOc1ccccc1NC(=O)CSc1nc2c(c(=O)n1C)SC(C)C2 (configuration not stated) | i | -3 | i | i | i | -5.5*
Cc1ccccc1NC(=O)CCN1CCCCCC1 | i | 4.8* | i | i | i | 0.54
COc1cccc(CN(C)CC(=O)Nc2ccccc2N2CCOCC2)c1OC | i | 5.1* | i | i | i | -2.5
OC(CNC1CCCc2ccccc21)COc1ccc2ccccc2c1 (configuration not stated) | i | -15 | i | i | i | -10*
COc1cc([N+](=O)[O-])ccc1NC(=O)CCCOc1cccc(C)c1 | i | -6 | i | i | i | -0.3
Cc1cc(C(C)(C)C)oc1C(=O)N(CC(=O)NC1CCCC1)c1cccc(C(F)(F)F)c1 | -9* | 0 | i | i | -8* | 1.3
SMILES | KCNK3 inh | hERG protect | KCNQ1 act | KCNQ1 inh | KCNK9 block | Kir21 block
Cc1cc(C)n(CC(=O)NNC(=O)c2ccc(OC(F)(F)F)cc2)n1 | i | nt | nt | nt | nt | nt
Cc1ccc(C(=O)OCC(=O)NC2CCCC2)cc1 | i | -3 | i | i | i | 1.9
Clc1ccc(OCCCNCc2ccccc2)c(Br)c1 | i | -20 | i | i | i | -16*
CCC(C)Sc1cccc(-c2nc3ccc(C)cn3c2NCc2ccccc2)c1 (configuration not stated) | i | -29 | i | 7* | i | 0
CC(=O)c1c(C)n(-c2ccccc2)c2ccc(OCC(N)=O)cc12 | i | -12 | i | i | i | -2.5
Cc1ccccc1C(=O)Nc1nc(=S)ss1 | i | 20* | 9* | i | i | -0.05
CCNc1nc(NC(C)C)nc(N(C#N)Cc2ccccc2)n1 | i | -2 | i | i | -7.3* | -0.62
O=C1CCc2ccc(NC(=O)C3CC3)cc2N1 | i | -9 | i | i | i | -1.4
Cc1onc(-c2c(F)cccc2Cl)c1C(=O)c1ccc(F)cc1 | i | -10 | i | i | i | -4.8*
Cc1[nH]c2ccccc2c1/C=N/NC(=O)c1cc(C(C)C)[nH]n1 | i | -7 | i | i | i | -1.2
O=C1Nc2ccccc2N=C(c2ccccc2)c2ccccc21 | i | -12 | i | i | i | -0.15
COc1cc(CNC2CCCC2)cc(Cl)c1OCc1ccccc1F | i | -15 | i | i | i | -4.7*
Cc1ccccc1C(=O)Nc1ccccc1NC(=O)c1ccccc1Br | i | -10 | i | i | i | -1
COc1cccc(CN(C)C(=O)c2cc(COc3ccc(-n4cncn4)cc3)on2)c1 | i | -14 | i | i | i | -1.4
CC(/C=N/NC(=O)c1ccccc1F)c1ccccc1 (configuration not stated) | i | -7 | i | i | i | 0.45
Cc1ccc(-n2nc(C)c(Sc3ccccc3[N+](=O)[O-])c2N)cc1 | i | -11 | i | i | i | -0.02
CCc1ccc2[nH]c(C(=O)Nc3ccc(F)cc3Br)cc2c1 | i | -2 | 8* | i | i | 0.8
Cc1nc(NC(=S)NC(=O)c2cccs2)ccc1Br | i | -6 | 13* | i | i | -2.6
Cc1cccc(/C=C/C(=O)c2ccc([N+](=O)[O-])o2)c1 | i | -17 | i | 8* | i | -1.2
CN1/C(=C\C=N\NC(=O)c2ccccc2Br)C(C)(C)c2ccccc21 | i | -25 | i | 9* | i | -1.8
c1ccc(-c2ccc(OCCCNC3CCCC3)cc2)cc1 | i | -19 | i | i | i | -5.8*
O=C1CC(N(CCc2ccccc2)C(=S)Nc2ccccc2)C(=O)N1c1ccc(Br)cc1 (configuration not stated) | i | -4 | i | 6* | i | 2.3

From PubChem BioAssay
